From PubChem BioAssay
Active and inactive are the calls of the source.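 The calls were made as follows, unless noted: active = NADPH fluorescence slope more negative than the mean of all samples by about 3 SD, 99.7% confidence; inactive = the rest.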

Key:
[1] = inhibitors of TNFa-induced NFkB p65 translocation, primary screen, imaging, HUVEC, MLSMR starter and 10KST1 sets (AID 438;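 active = inhibition above 20% together with a positive visual image hit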;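 also: compound added about 3h40 before a 20 min TNFalpha stimulation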;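 as to inhibition: signal is the nuclear over cytoplasmic p65 intensity ratio per well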); conditions: HUVEC TNFa-induced p65 nuclear translocation; cell count: measured here: nuclei count (cytotoxicity indicator), at 2.08 µM; inhibition: at 2 µM, stronger effect = higher value, 0% TNFa-plus-vehicle, 100% no-TNFa wells
[2] = inhibitors of E-selectin induction by TNFa, primary screen, imaging, HUVEC, immunofluorescence, MLSMR starter and 10KST1 sets (AID 487;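 active = visually confirmed hit in the image check and inhibition above 20%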;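 as to inhibition: signal is fraction of cell area covered by stained E-selectin grains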;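 as to nuclei count: 100% = median nuclei count of all wells on the same plate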); conditions: HUVEC TNFalpha-induced E-selectin immunofluorescence imaging, at 2 µM; inhibition: stronger effect = higher value; nuclei count: measured here: cell number, toxicity
[3] = DUSP6 inhibitors restoring Erk phosphorylation by chemical complementation, primary imaging in DUSP6-transfected HeLa (AID 609;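 active = compounds giving at least 50% inhibition in the cell-based MKP-3 phosphatase rescue imaging test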;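 as to inhibition: phospho-Erk level distribution per well compared with pooled transfected vehicle control wells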); conditions: HeLa MKP-3 transfected, phospho-Erk imaging KS statistic, at 10 µM, cells stimulated with TPA for 15 min
[4] = molecular target: Dual specificity protein phosphatase 6 (Homo sapiens) (UniProt Q16828); assay: as above; conditions: HeLa MKP-3 transfected, phospho-Erk imaging KS statistic; at 10 µM; stronger effect = higher value; cells stimulated with TPA for 15 min
[5] = molecular target: Voltage-gated potassium channel subunit beta-2 (Rattus norvegicus) (UniProt P62483); assay: KvBeta enzyme negative modulators, primary screen, biochemical, NADPH fluorescence (AID 622;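 active = fluorescence slope higher than the sample average by over 3 SD, cut at about -0.22 in these data, passing the limit was not always enough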;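 also: slope of raw intensity against log time taken from 70 to 1610 s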); conditions: recombinant KvBeta, 4-cyanobenzaldehyde reduction, at 10 µM, stronger effect = higher value
[6] = molecular target: Voltage-gated potassium channel subunit beta-2 (Rattus norvegicus) (UniProt P62483); assay: KvBeta positive modulators, primary screen, biochemical, NADPH fluorescence (AID 623); conditions: Recombinant KvBeta, NADPH fluorescence decrease slope, 10 min; at 10 µM; stronger effect = lower value;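 also: fluorescence intensity change per second fitted from 20 to 320 s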
[7] = molecular target: Muscarinic acetylcholine receptor M4 (Homo sapiens) (UniProt P08173); assay: compounds altering M4/GIRK thallium flux, either direction, primary screen, M4 allosteric agonist project, cell-based, HEK293 M4/GIRK, BTC-AM (AID 625;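 active = fluorescence slope after compound addition differing from the mean of all tested samples at 99.7% confidence, mostly higher but some lower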;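 also: thallium influx through GIRK channels coupled to M4 in HEK293 cells with BTC-AM dye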); conditions: at 10 µM, actives lie on both sides
In short: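 System: HEK293 cells with M4 receptor and GIRK channels | Incubation: Cells overnight at 37 °C, BTC-AM loading 1 h, reads 2 min total | Technique: Kinetic BTC-AM fluorescence sampled at 1 Hz, 10 s pre-addition baseline | Measure: Post-addition slope, 15–24 s, of baseline-normalized fluorescence | Control set: Carbachol positive, DMSO negative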

[8] = inhibitors of larval lipid processing in zebrafish, primary screen, whole organism, PED6 fluorescence, gall bladder and intestine (AID 686;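 active = a full or partial loss of lipid-probe fluorescence in the fish gall bladder, intestine or both, judged by eye; inactive = no fluorescence loss, or compound toxic to the fish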;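 also: larvae 5 to 7 days old with five fish per well; signal comes from phospholipase A2 cleavage of quenched PED6 carried via bile; overnight exposure to compound and PED6 before scoring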); conditions: Zebrafish larvae PED6 lipid processing, fluorescence scoring; screened at 20 µM (by protocol)
In short: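 Test system – live zebrafish larvae aged 5-7 days, whole organism · Buffer or medium – E3 fish medium · Reagent – quenched phospholipase substrate PED6, 100 nM final, ingested by larvae · Doses – 20 µM single dose · Incubation – overnight compound and PED6 incubation · Technique – visual fluorescence microscopy scoring of gall bladder, gut · Read-out basis – visual per-well fluorescence inhibition score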

[9] = inhibitors of Chlamydomonas gravitaxis, primary screen, whole organism, Chlamydomonas reinhardtii, WT vs cilia-less mutant, absorbance, 96-well (AID 463189;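 active = inhibition at or above 50% relative to wild type and mutant plate controls; inactive = inhibition below 50%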;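 also: 0% = wild type cc124 cells in DMSO and 100% = ciliumless bld1 mutant cells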); conditions: OD600 absorbance, 2 days, at 10 µM, stronger effect = higher value
[10] = measured here: cell density z-score
[11] = measured here: nuclear c-Myc green intensity z-score
[12] = measured here: nuclear pErk red intensity z-score, stronger effect = higher value

Chain of Muscarinic acetylcholine receptor M4 (Homo sapiens) (P08173 whole entry, looked up): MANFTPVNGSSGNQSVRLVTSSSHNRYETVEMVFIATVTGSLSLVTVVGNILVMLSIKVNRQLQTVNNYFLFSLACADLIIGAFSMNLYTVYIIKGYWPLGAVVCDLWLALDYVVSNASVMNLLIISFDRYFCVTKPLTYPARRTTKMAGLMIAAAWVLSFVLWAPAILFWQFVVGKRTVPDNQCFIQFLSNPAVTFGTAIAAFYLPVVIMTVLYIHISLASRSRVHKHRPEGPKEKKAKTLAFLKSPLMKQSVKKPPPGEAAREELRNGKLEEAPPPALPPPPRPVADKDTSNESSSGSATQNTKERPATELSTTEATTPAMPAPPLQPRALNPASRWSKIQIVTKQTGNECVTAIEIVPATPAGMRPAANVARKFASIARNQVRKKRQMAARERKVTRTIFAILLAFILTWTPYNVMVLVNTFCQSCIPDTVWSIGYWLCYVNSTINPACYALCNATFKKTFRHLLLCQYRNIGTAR
Chain of Dual specificity protein phosphatase 6 (Homo sapiens) (Q16828 whole entry, looked up): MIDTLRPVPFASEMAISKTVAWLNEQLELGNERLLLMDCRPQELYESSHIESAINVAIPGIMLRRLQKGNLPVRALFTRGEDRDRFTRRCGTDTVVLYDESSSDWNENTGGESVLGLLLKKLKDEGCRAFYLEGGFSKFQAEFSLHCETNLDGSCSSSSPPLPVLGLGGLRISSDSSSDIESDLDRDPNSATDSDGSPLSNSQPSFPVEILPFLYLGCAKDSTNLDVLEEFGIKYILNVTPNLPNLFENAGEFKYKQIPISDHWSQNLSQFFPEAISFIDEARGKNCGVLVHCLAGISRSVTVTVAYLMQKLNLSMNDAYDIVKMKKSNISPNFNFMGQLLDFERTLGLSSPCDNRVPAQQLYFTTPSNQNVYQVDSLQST
Chain of Voltage-gated potassium channel subunit beta-2 (Rattus norvegicus) (P62483 whole entry, looked up): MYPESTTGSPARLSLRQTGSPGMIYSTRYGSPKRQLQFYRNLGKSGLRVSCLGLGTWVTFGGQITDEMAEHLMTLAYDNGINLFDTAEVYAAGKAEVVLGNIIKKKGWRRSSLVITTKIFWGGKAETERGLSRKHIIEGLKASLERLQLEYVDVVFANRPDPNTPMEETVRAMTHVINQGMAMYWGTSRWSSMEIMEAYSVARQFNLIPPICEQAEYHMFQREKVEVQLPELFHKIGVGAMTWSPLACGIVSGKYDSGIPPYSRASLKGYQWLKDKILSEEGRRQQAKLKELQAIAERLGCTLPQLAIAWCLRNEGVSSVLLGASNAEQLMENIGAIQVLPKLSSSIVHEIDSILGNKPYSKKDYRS

SMILES | cell count [1] | inhibition [1] | inhibition [2] | nuclei count [2] [%] | z-score [3, 10] | z-score [3, 11] | z-score [3, 12] | inhibition [4] | fluorescence slope [5] | NADPH fluorescence slope [6] | fluorescence slope [7] | outcome [8] | inhibition [9]
Cc1cccc(-c2nnc3n2N=C(c2ccc(Br)cc2)CS3)c1 | 769 | -2.9% (inactive) | -27.2% (inactive) | 176 | -0.385 | 0.639 | 0.0185 | -2.91% (inactive) | -0.433 (inactive) | -5.4e-05 (inactive) | 0.006 (inactive) | inactive | -0.766% (inactive)
Nc1nnnn1N=C1CCCCC1 | 662 | -3.4% (inactive) | -120% (inactive) | 170 | 0.907 | -0.604 | -0.484 | -2.29% (inactive) | -0.493 (inactive) | -3.7e-05 (inactive) | 0.00643 (inactive) | inactive | 2.87% (inactive)
CCSc1nnc(NC(=O)C(C)(C(F)(F)F)C(F)(F)F)s1 | 664 | -10.9% (inactive) | -107% (inactive) | 183 | -1.16 | 0.962 | -1.02 | 1.9e-07% (inactive) | -0.49 (inactive) | -6.3e-05 (inactive) | 0.00486 (inactive) | inactive | 2.14% (inactive)
N#Cc1ccc(-c2ccc(OCC(O)Cn3nnc4ccccc43)cc2)cc1 (stereo not drawn) | 528 | -15.6% (inactive) | -19.3% (inactive) | 116 | -2.55 | 0.882 | 0.638 | 5.42% (inactive) | -0.422 (inactive) | -6e-06 (inactive) | 0.00426 (inactive) | inactive | 52.4% (active)
Cc1nn(CC(=O)NCCN2CCOCC2)c(=O)c2ccccc12 | 472 | 4.4% (inactive) | -0.8% (inactive) | 116 | -1.02 | -0.0587 | 0.79 | 5.95% (inactive) | -0.469 (inactive) | -3.4e-05 (inactive) | 0.00615 (inactive) | inactive | 27.9% (inactive)
O=c1c2c3c(sc2n2cnnc2n1C1CCCCC1)CCC3 | 363 | -3.6% (inactive) | -2% (inactive) | 172 | -0.995 | -0.714 | 0.683 | -2.59% (inactive) | -0.434 (inactive) | -0.000131 (inactive) | 0.00453 (inactive) | inactive | 33.2% (inactive)
O=C(C(c1ccccc1)N1CCOCC1)N1CCOCC1 (stereo not drawn) | 733 | -13.6% (inactive) | -25.3% (inactive) | 159 | -0.0327 | 1.84 | -0.87 | -9.53% (inactive) | -0.431 (inactive) | -2.2e-05 (inactive) | 0.00553 (inactive) | inactive | -3.52% (inactive)
O=c1[nH]c2cnccc2n1-c1ccccc1 | 546 | 1.5% (inactive) | -390% (inactive) | 162 | 1.25 | -0.89 | -1.07 | 9.91% (inactive) | -0.404 (inactive) | -4.6e-05 (inactive) | 0.00569 (inactive) | inactive | -6.57% (inactive)
Oc1ccc2ccccc2c1C=NC12CN3CCN(CN(C3)C1)C2 | 349 | -5.7% (inactive) | -45.1% (inactive) | 163 | -0.271 | 0.531 | 0.781 | -2.59% (inactive) | -0.436 (inactive) | -0.000124 (inactive) | 0.00489 (inactive) | inactive | 1.64% (inactive)
COCCCNC(=O)c1c(N)n(/N=C/c2ccccn2)c2nc3ccccc3nc12 | 736 | 7.3% (inactive) | 5.4% (inactive) | 148 | 0.26 | 1.28 | 1.17 | -1.12% (inactive) | -0.424 (inactive) | -5.6e-05 (inactive) | 0.00553 (inactive) | inactive | 82.5% (active)
CN(CCCCCNC(=O)/C=N/O)Cc1ccccc1 | 661 | -11.4% (inactive) | -47.5% (inactive) | 99.4 | -0.0258 | 0.279 | -0.452 | 5.35% (inactive) | -0.537 (inactive) | -6.5e-05 (inactive) | 0.00725 (inactive) | inactive | 27.9% (inactive)
C=CCn1c(SCC(=O)c2ccc(NS(=O)(=O)c3ccccc3)cc2)nnc1-c1cccs1 | 682 | 3.2% (inactive) | -98.4% (inactive) | 156 | -0.412 | -0.46 | 0.993 | -13.3% (inactive) | -0.473 (inactive) | -4.5e-05 (inactive) | 0.00636 (inactive) | inactive | -10.7% (inactive)
CCCCc1nc2sc3c(c2c(=O)[nH]1)CCC3 | 691 | 3.3% (inactive) | 8% (inactive) | 129 | -0.915 | 0.812 | -0.126 | -9.53% (inactive) | -0.421 (inactive) | -4e-05 (inactive) | 0.00621 (inactive) | inactive | 34.8% (inactive)
CCOC(=O)CNC(=O)CCCCCC(=O)NCC(=O)OCC | 367 | -1.3% (inactive) | -27.8% (inactive) | 132 | -0.497 | 0.819 | 0.154 | 11.4% (inactive) | -0.431 (inactive) | -9.3e-05 (inactive) | 0.00362 (inactive) | inactive | 21.4% (inactive)
CCOc1ccc(S(=O)(=O)NC(C)(C)C)cc1-c1nc2c(C(C)(C)C)nn(C)c2c(=O)[nH]1 | 654 | -6.1% (inactive) | -8.5% (inactive) | 99.3 | 2.17 | -1.88 | -0.971 | 31.4% (inactive) | -0.462 (inactive) | -5.9e-05 (inactive) | 0.0055 (inactive) | inactive | 88.4% (active)
Cn1c(=O)c2c(nc(N3CCC(C(N)=O)CC3)n2CCSc2nc3ccccc3s2)n(C)c1=O | 657 | -10.1% (inactive) | -52% (inactive) | 183 | 0.335 | 0.459 | -0.422 | 7.42% (inactive) | -0.431 (inactive) | -6.4e-05 (inactive) | 0.00515 (inactive) | inactive | 21.2% (inactive)
O=c1cc(O)nc2n1CCCS2 | 698 | 0.1% (inactive) | 56.2% (inactive) | 144 | 1.6 | 0.755 | 0.757 | -9.53% (inactive) | -0.418 (inactive) | -5.5e-05 (inactive) | 0.00444 (inactive) | inactive | 0.661% (inactive)
COc1cc2c(cc1OC)C1(CCCC1)C(N)=C2C#N | 374 | 2.5% (inactive) | 36.9% (inactive) | 104 | -0.0432 | -0.638 | 1.42 | 17.4% (inactive) | -0.437 (inactive) | -0.000121 (inactive) | 0.00412 (inactive) | inactive | 2.1% (inactive)
CN1C(=O)NC(c2ccccc2)C2=C1CN(Cc1ccccc1)C2=O (stereo not drawn) | 400 | -7.1% (inactive) | -56.6% (inactive) | 139 | 0.502 | -1.59 | 1.04 | -2.59% (inactive) | -0.501 (inactive) | -0.000103 (inactive) | 0.00419 (inactive) | inactive | 23.3% (inactive)
Cc1cc(=O)[nH]c(COc2ccccc2)n1 | 687 | -9.9% (inactive) | -104% (inactive) | 162 | 0.188 | 0.603 | 0.438 | 3.49% (inactive) | -0.432 (inactive) | -2e-05 (inactive) | 0.00544 (inactive) | inactive | -9.35% (inactive)
CCCCSc1nnc2n(CCc3ccccc3)c(=O)c3c4c(sc3n12)COC(C)(C)C4 | 533 | -4.4% (inactive) | -25.9% (inactive) | 170 | 1.42 | -1.24 | 0.334 | 11.9% (inactive) | -0.334 (inactive) | -6.5e-06 (inactive) | 0.00807 (inactive) | inactive | 129% (active)
CCCCc1nc(NCC2CCCO2)c(C#N)c2c1COC(C)(C)C2 (stereo not drawn) | 380 | -5.9% (inactive) | -69.1% (inactive) | 135 | -0.8 | 1.32 | -1.16 | 31.4% (inactive) | -0.509 (inactive) | -7.2e-05 (inactive) | 0.00404 (inactive) | inactive | -8.27% (inactive)
COc1ccc(/C(O)=C2/C(=O)C(=O)N(CCCN(C)C)C2c2ccccc2)cc1Cl (stereo not drawn) | 690 | -2% (inactive) | -71.3% (inactive) | 159 | 0.886 | -1.15 | 1.23 | 4.25% (inactive) | -0.452 (inactive) | -6.6e-05 (inactive) | 0.00499 (inactive) | inactive | 20.4% (inactive)
COCCCn1cnc2c(c1=O)c1nc3ccccc3nc1n2CCc1ccccc1 | 607 | -6.7% (inactive) | 10.3% (inactive) | 115 | -3.3 | 0.876 | 0.579 | 1.63% (inactive) | -0.492 (inactive) | -4.8e-05 (inactive) | 0.00438 (inactive) | inactive | 12.1% (inactive)
COc1cc(C)nc(Nc2nc(C)c(C(C)=O)s2)n1 | 393 | 0% (inactive) | -89% (inactive) | 125 | 1.97 | -1.71 | -0.786 | 43.2% (inactive) | -0.456 (inactive) | -8.3e-05 (inactive) | 0.00495 (inactive) | inactive | 46.4% (inactive)
CCCCOc1ccccc1C(=O)NCCCCCC(=O)O | 375 | -2.6% (inactive) | -80.5% (inactive) | 150 | 1.24 | -0.608 | 1.41 | -0.584% (inactive) | -0.462 (inactive) | -0.000119 (inactive) | 0.00571 (inactive) | inactive | 19.6% (inactive)
